Legend:
[1] = molecular target: T1, Adrenergic receptor alpha-1 (Rattus norvegicus, UniProt P15823+P23944+P43140); assay: In vitro binding affinity towards Alpha-1 adrenergic receptor in rat cortex was determined using [3H]prazosin as radioligand
T1 sequence (P15823 whole entry): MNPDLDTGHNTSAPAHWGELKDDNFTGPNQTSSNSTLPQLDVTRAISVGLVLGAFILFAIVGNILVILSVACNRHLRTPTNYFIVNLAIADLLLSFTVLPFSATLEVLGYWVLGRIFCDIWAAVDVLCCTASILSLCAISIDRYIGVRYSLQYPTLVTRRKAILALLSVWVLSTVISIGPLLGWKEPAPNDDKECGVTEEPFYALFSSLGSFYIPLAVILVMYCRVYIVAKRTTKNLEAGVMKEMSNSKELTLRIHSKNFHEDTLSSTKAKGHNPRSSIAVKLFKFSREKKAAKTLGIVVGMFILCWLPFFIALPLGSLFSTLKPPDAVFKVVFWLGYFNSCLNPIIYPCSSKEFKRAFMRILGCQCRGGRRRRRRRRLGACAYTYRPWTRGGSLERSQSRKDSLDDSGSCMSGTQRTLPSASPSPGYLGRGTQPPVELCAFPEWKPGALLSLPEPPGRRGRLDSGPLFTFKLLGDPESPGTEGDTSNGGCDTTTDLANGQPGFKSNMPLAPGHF
T1 sequence (P23944 whole entry): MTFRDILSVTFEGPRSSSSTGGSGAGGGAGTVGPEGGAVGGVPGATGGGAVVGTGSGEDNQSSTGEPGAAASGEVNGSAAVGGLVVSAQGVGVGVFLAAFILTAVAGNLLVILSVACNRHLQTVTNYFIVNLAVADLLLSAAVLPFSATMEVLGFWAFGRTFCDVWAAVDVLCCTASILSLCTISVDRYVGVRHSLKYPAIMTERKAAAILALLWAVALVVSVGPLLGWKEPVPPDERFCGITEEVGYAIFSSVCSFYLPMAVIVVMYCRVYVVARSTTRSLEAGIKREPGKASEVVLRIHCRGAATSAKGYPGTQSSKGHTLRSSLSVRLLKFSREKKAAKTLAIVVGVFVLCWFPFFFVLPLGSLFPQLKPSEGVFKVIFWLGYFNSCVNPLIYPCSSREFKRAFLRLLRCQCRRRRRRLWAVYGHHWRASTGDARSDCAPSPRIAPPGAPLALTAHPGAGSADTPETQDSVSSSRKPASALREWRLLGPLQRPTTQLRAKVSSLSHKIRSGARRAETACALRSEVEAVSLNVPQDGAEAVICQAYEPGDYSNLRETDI
T1 sequence (P43140 whole entry): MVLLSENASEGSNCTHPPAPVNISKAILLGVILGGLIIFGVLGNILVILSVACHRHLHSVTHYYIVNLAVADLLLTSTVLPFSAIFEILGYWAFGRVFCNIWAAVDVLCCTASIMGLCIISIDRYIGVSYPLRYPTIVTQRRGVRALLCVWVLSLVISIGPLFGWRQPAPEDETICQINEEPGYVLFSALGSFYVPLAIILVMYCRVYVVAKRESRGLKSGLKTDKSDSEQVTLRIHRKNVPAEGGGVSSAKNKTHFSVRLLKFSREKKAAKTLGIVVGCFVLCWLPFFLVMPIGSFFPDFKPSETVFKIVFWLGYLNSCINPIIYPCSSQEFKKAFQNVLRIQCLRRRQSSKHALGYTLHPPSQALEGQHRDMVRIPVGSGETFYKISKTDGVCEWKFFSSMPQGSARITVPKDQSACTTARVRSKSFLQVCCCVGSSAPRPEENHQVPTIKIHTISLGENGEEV
How it was run: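 Rat frontal cortex membranes (1/80 wt/vol), no preincubation, in 50 mM Tris pH 7.6 with 4 mM CaCl2 and 0.1% ascorbic acid. Ligand 0.2 nM [3H]prazosin, with phentolamine for nonspecific binding. Incubation 60 min at 25 °C, then filtration. IC50 obtained by regression and converted to pKi with radioligand Kd from saturation experiments.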

[2] = molecular target: D(2) dopamine receptor (Rattus norvegicus) (UniProt P61169)
Rattus norvegicus [3] = assay: Minimum effective antagonist dose administered subcutaneously; assay type: functional; conditions: sc, read-out: MED
How it was run: (§1)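 Male Wistar rats (200-220 g) had rectal temperature taken, then received the test drug sc in distilled water (1.0 mL/kg). After 30 min they got 8-OH-DPAT 0.16 mg/kg sc, and temperature was remeasured 30 min later. Change from basal was scored.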

[4] = molecular target: Serotonin 1a (5-HT1a) receptor/Adrenergic receptor alpha-1 (Rattus norvegicus) (UniProt P15823+P23944+P43140+P19327); assay: Ki ratio measured as the Ki values of alpha-1 adrenergic receptor to that of 5-hydroxytryptamine 1A receptor; assay type: protein assay
Rattus norvegicus [5] = species on record: Rattus norvegicus; assay: Maximum antagonist effect (% effect) expressed relative to 8-hydroxy-DPAT (100%); assay type: functional
How it was run: (§2)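 In the rat rectal-temperature model (sc dosing, 8-OH-DPAT 0.16 mg/kg sc for antagonism), the maximal percentage of induced hypothermia (agonist) and of block of 8-OH-DPAT hypothermia (antagonist) was recorded. Each value is given with the dose at which it was reached.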

[6] = molecular target: T2, 5-hydroxytryptamine receptor 1A (Rattus norvegicus, UniProt P19327); assay: Binding affinity at 5-hydroxytryptamine 1A receptor
T2 sequence (P19327 whole entry): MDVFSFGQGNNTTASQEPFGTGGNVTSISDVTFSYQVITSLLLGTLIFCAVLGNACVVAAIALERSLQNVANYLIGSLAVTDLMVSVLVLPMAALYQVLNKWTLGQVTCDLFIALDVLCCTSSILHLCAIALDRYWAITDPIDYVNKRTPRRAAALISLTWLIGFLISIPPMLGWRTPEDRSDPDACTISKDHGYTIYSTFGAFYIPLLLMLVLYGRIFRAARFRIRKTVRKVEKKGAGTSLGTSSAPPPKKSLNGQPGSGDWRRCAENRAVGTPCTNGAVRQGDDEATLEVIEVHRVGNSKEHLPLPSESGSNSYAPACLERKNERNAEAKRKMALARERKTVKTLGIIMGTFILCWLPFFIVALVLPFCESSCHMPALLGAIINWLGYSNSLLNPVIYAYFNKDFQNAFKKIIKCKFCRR
How it was run: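 Rat hippocampal membranes (1/100 wt/vol) in 50 mM Tris pH 7.7 with 4 mM CaCl2, 0.1% ascorbic acid and pargyline. Membranes were spun at 25000g, preincubated 30 min at 37 °C and respun, then incubated with 0.4 nM [3H]-8-OH-DPAT for 30 min at 25 °C. 5-HT defined nonspecific binding, and samples were filtered on PEI-soaked GF/B. IC50 came from regression; pKi = −log[IC50/(1+[L]/Kd)].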

D(2) dopamine receptor [7] = molecular target: T3, D(2) dopamine receptor (Rattus norvegicus, UniProt P61169); assay: In vitro binding affinity towards Dopamine receptor D2 in rat striatum was determined using [3H]-spiperone as radioligand; assay type: tissue-based
How it was run: (§3)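 Rat striatal membranes (1/300 wt/vol), no preincubation, in 50 mM Tris pH 7.4 with CaCl2, ascorbic acid, 5 mM KCl, 1 mM MgCl2 and 120 mM NaCl. Ligand 0.2 nM [3H]spiperone, with 100 nM ketanserin masking 5-HT2A sites; raclopride defined nonspecific binding. Incubation 30 min at 37 °C, then filtration. pKi derived from regression-based IC50.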

Rattus norvegicus [8] = species on record: Rattus norvegicus; assay: Maximum agonist effect (% effect) expressed relative to 8-hydroxy-DPAT (100%); assay type: functional; how it was run: as §2
Rattus norvegicus [9] = assay: Compound after subcutaneous administration was evaluated for antagonist activity against hypothermia induced by 8-hydroxy -DPAT in rat; assay type: functional; conditions: sc, read-out: ID50 (the source's name); how it was run: as §1
[10] = molecular target: 5-hydroxytryptamine receptor 1A (Rattus norvegicus) (UniProt P19327); assay: Ki ratio measured as the Ki values of dopamine receptor to that of 5-hydroxytryptamine 1A receptor
Rattus norvegicus [11] = assay: Minimum effective agonist dose administered subcutaneously; assay type: functional; conditions: sc, read-out: MED
How it was run: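 Male Wistar rats (200-220 g) were given the test drug alone sc in water (1.0 mL/kg), with vehicle reinjected at 30 min. Rectal temperature change from basal was measured 60 min after the first injection. MED for hypothermia was set against vehicle by ANOVA with Dunnett's test, P < 0.05.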

[12] = Ratio of MED (agonist) to that of MED (antagonist) values.; assay type: functional
How it was run: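 The MED for inducing hypothermia alone was divided by the MED for blocking 8-OH-DPAT (0.16 mg/kg sc) hypothermia. Both MEDs came from sc dosing in male Wistar rats and were tested against vehicle by ANOVA with Dunnett's test, P < 0.05.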

[13] = molecular target: 5-hydroxytryptamine receptor 1B (Rattus norvegicus, UniProt P28564); assay: Binding affinity at 5-hydroxytryptamine 1B receptor
How it was run: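 Rat frontal cortex membranes (1/40 wt/vol) were homogenized in 50 mM Tris pH 7.7 with pargyline, 4 mM CaCl2 and 0.1% ascorbic acid, then preincubated for 30 min at 37 °C. Labelled with 2.0 nM [3H]-5-HT, with 100 nM 8-OH-DPAT and 100 nM mesulergine masking 5-HT1A/5-HT2A sites; 5-CT defined nonspecific binding.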

[14] = molecular target: D(2) dopamine receptor (Rattus norvegicus) (UniProt P61169); assay: Inhibitory activity against methyl-phenidate-induced gnawing at dopamine receptor D2 in rat
How it was run: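 Male Wistar rats (200-220 g) received the test drug sc in water (1.0 mL/kg), then methylphenidate 40.0 mg/kg ip 30 min later. Observation began 30 min after that. Gnawing bouts were counted in 10 s per minute (maximum 10) by a blinded observer.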

D(2) dopamine receptor [15] = molecular target: T3, D(2) dopamine receptor; assay: In vitro binding affinity towards Dopamine receptor D2 in rat striatum was determined using [3H]spiperone as radioligand; assay type: tissue-based; how it was run: as §3
D(2) dopamine receptor [16] = molecular target: T3, D(2) dopamine receptor; assay: In vitro binding affinity towards dopamine D2 receptor in rat striatum was determined using [3H]-spiperone as radioligand; assay type: tissue-based; how it was run: as §3

D(2) dopamine receptor (Rattus norvegicus), sequence (P61169 whole entry): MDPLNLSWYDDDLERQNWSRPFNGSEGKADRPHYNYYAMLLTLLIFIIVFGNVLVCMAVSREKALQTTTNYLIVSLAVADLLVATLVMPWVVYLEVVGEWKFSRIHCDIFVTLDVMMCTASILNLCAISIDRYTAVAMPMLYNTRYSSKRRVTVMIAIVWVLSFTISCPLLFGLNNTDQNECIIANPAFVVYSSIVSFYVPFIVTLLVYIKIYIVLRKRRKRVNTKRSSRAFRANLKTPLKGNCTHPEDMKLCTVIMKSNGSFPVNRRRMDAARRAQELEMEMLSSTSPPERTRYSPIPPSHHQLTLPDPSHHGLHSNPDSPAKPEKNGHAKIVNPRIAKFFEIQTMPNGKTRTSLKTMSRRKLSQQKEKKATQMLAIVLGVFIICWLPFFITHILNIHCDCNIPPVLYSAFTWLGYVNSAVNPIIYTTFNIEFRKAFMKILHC
T3 sequence (P61169 whole entry): as above
5-hydroxytryptamine receptor 1B, sequence (P28564 whole entry): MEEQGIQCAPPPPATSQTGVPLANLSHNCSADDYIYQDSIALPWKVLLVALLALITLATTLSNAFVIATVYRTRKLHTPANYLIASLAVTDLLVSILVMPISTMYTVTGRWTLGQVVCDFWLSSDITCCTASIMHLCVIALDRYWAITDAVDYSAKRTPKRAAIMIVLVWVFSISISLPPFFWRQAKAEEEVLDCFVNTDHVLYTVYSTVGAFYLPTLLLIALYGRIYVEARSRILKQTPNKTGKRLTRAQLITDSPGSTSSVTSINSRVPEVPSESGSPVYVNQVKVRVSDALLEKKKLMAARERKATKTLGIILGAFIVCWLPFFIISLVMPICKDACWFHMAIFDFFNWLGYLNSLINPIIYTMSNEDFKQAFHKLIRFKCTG

Structure (SMILES)	Log Ki [1]	ID50 [2]	minimal effective dose (Rattus norvegicus [3])	Ki ratio [4]	Max effect (Rattus norvegicus [5])	Ki [6]	Ki (D(2) dopamine receptor [7])	Max effect (Rattus norvegicus [8])	ED50 (Rattus norvegicus [9])	Ki ratio [10]	minimal effective dose (Rattus norvegicus [11])	Ratio [12]	Ki [13]	ID50 [14]	Ki (D(2) dopamine receptor [15])	Ki (D(2) dopamine receptor [16])
c1ccc2c(c1)CCC2CN1CCN(c2cccc3c2OCCO3)CC1 (stereo not given)	-7.75	> 40 mg/kg	0.63 mg/kg	18.6	63%	1.74 nM	41.7 nM	43%	1.32 mg/kg	43.6	10 mg/kg	15.8	200 nM	–	–	–
c1ccc2c(c1)CCC2CCN1CCN(c2cccc3c2OCCO3)CC1 (stereo not given)	–	–	0.63 mg/kg	–	94%	1.58 nM	–	19%	1.29 mg/kg	–	> 40 mg/kg	> 63.5	–	> 40 mg/kg	–	–
COc1ccccc1N1CCN(CCCCN2C(=O)c3ccccc3C2=O)CC1 [NAN-190]	–	10 mg/kg	0.63 mg/kg	–	56%	–	–	100%	97 mg/kg	–	5 mg/kg	–	–	–	31.6 nM	–
c1ccc2c(c1)CC2CCCN1CCN(c2cccc3ccoc23)CC1 (stereo not given)	–	–	2.5 mg/kg	–	47%	2.82 nM	–	46%	2.5 mg/kg	–	10 mg/kg	4	1410 nM	40 mg/kg	–	–
c1ccc2c(c1)CC2CCCCN1CCN(c2cccc3c2OCCO3)CC1 (stereo not given)	-7.56	> 40 mg/kg	5 mg/kg	17.8	88%	1.29 nM	–	0%	1.43 mg/kg	12.5	> 10 mg/kg	> 2	631 nM	–	19.5 nM	–
c1ccc2c(c1)CC(N1CCN(c3cccc4c3OCCCO4)CC1)C2	-6.68	> 40 mg/kg	5 mg/kg	55	51%	–	–	72%	5.18 mg/kg	–	10 mg/kg	2	1410 nM	–	195 nM	–
c1ccc2c(c1)CC2CCN1CCN(c2cccc3c2OCCO3)CC1 (stereo not given)	-7.66	> 40 mg/kg	1.25 mg/kg	35.4	76%	0.589 nM	49 nM	32%	0.65 mg/kg	–	40 mg/kg	32	–	–	–	–
c1ccc2c(c1)CC2CCN1CCN(c2cccc3ccoc23)CC1 (stereo not given)	–	–	1.25 mg/kg	–	91%	1.41 nM	–	21%	1.12 mg/kg	–	> 40 mg/kg	> 32	1510 nM	> 40 mg/kg	–	–
COc1ccccc1N1CCN(C[C@@H](C(=O)NC(C)(C)C)c2ccccc2)CC1	-5.94	> 40 mg/kg	2.5 mg/kg	35.6	73%	–	389 nM	50%	2.45 mg/kg	–	40 mg/kg	16	> 10000 nM	–	–	–
COc1cc2c(cc1OC)C(CCN1CCN(c3cccc4c3OCCO4)CC1)CC2 (stereo not given)	-7.81	40 mg/kg	2.5 mg/kg	9.8	84%	1.58 nM	–	12%	0.86 mg/kg	–	> 40 mg/kg	> 16	676 nM	–	–	132 nM
c1ccc2c(c1)CC(N1CCN(c3cccc4c3OCCO4)CC1)C2	-6.84	> 40 mg/kg	0.63 mg/kg	81	95%	–	347 nM	46%	1.4 mg/kg	–	20 mg/kg	31.7	1780 nM	–	–	–
